Series [1] can be described thus: Half life period was determine after peroral administration at 10 mpk in Rhesus. Type of series: ADME, organism-based. The note with it: cercopithecidae, in vivo, po, 10 mg/kg.
The nature of series [2]: In vitro intrinsic clearance in human liver microsome. Type of series: ADME. The note with it: liver microsomes. (Liver microsomes are vesicles of endoplasmic reticulum, rich in cytochrome P450 enzymes.)
Series [3] is described as follows: Oral bioavailability in Rhesus monkey (dose 10 mg/kg p.o.). Type of series: ADME, organism-based, Macaca mulatta. The note with it: in vivo.
Series [4] in a line: Cmax was determine after peroral administration at 10 mpk in Rhesus. Type of series: ADME, organism-based. Details: dose 10 mpk, route oral. The note with it: cercopithecidae, in vivo, po, 10 mg/kg.
A short description of series [5]: Oral bioavailability after peroral administration at 5 mpk in Dog. The following applies: in vivo, 5 mg/kg. Type of series: ADME, organism-based, Canis lupus familiaris.
Series [6] can be described thus: Area under curve was determine after peroral administration at 10 mpk in Rhesus. Type of series: ADME. The note with it: cercopithecidae, in vivo, po, 10 mg/kg.
Series [7] can be described thus: Cmax was determine after peroral administration at 5 mpk in dog. The class given is ADME, organism-based, Canis lupus familiaris. Details: dose 5 mpk, route oral. The following applies: in vivo, po, 5 mg/kg.
Series [8] in a line: Plasma clearance after peroral administration at 10 mpk in Rhesus. The class given is ADME, organism-based. The following applies: cercopithecidae, po, 10 mg/kg, read-out: Clp.
Series [9] can be described thus: Half life period was determine after peroral administration at 5 mpk in dog. Type of series: ADME, organism-based, Canis lupus familiaris. The following applies: in vivo, po, 5 mg/kg.
For series [10], the system named is Canis familiaris. Nature of the series: Plasma clearance after peroral administration at 5 mpk in dog. The class given is ADME, organism-based, Canis lupus familiaris. The following applies: in vivo, po, 5 mg/kg.
For series [11], the target named is Cytochrome P450 2C9 (Homo sapiens, UniProt P11712). Put plainly: In vitro inhibition of human liver microsome Cytochrome P450 2C9. Type of series: ADME, microsomes.
Series [12] addresses Cytochrome P450 2D6 (Homo sapiens, UniProt P10635). Put plainly: In vitro inhibition of human liver microsome Cytochrome P450 2D6. Type of series: ADME, microsomes.
Series [13] addresses Cytochrome P450 3A4 (Homo sapiens, UniProt P08684). Nature of the series: In vitro inhibition of human liver microsome Cytochrome P450 3A4.
In series [14] the test system is MT4. Nature of the series: Compound was tested for their ability to inhibit spread of PI-resistant HIV-1 (strain V-60C) viral infection in MT-4 human T-lymphoidcell. Type of series: functional. The note with it: read-out: CIC95. In outline:
(§1)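 Spread of infection was measured in MT4 human T-lymphoid cells infected with viral constructs derived from the resistant clinical strains. The value is CIC95, the concentration that inhibits 95% of viral spread. "≤" and "≥" values are the lowest and highest concentrations tested.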

In series [15] the target is T1, Human immunodeficiency virus type 1 protease (Human immunodeficiency virus 1, UniProt Q72874). Put plainly: Inhibitory activity against HIV-1 Protease from PI-resistant HIV-1 (strain K-60C).
Series [16] has as its target T1, Human immunodeficiency virus type 1 protease. Put plainly: Inhibitory activity against HIV-1 Protease from PI-resistant HIV-1 (strain Q-18C).
For series [17] the target is unchanged. Nature of the series: Inhibitory activity against HIV-1 Protease from wild-type NL4-3 virus.
Series [18] deals with Canis familiaris. Nature of the series: (§2) Area under curve was determine after peroral administration at 5 mpk in dog. Type of series: ADME, organism-based, Canis lupus familiaris. The following applies: in vivo, po, 5 mg/kg.
Series [19] deals with MT4. Nature of the series: Compound was tested for their ability to inhibit spread of wild-type NL4-3 viral infection in MT-4 human T-lymphoidcell. Type of series: functional. The note with it: read-out: CIC95. The procedure, abridged: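 Viral spread assay in MT4 human T-lymphoid cells infected with a viral construct derived from wild-type NL4-3. The read-out is CIC95, the concentration that blocks 95% of the spread of infection. Values marked ≤ or ≥ are the lowest or highest concentrations tested.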

The target of series [20] is T1, Human immunodeficiency virus type 1 protease. Nature of the series: Inhibitory activity against HIV-1 Protease from PI-resistant HIV-1 (strain V-18C).
The test system of series [21] is MT4. Nature of the series: Compound was tested for their ability to inhibit spread of PI-resistant HIV-1 (strain K-60C) viral infection in MT-4 human T-lymphoidcell. Type of series: functional. The note with it: read-out: CIC95. In outline:
as §1

Series [22] deals with MT4. Nature of the series: Compound was tested for their ability to inhibit spread of PI-resistant HIV-1 (strain Q-18C) viral infection in MT-4 human T-lymphoidcell. The class given is functional. The following applies: read-out: CIC95. The procedure, abridged:
as §1

A short description of series [23]: Oral bioavailability in dog (dose 5 mg/kg). The class given is ADME, organism-based, Canis lupus familiaris. The note with it: in vivo.
Series [24] is described as follows: Cmax was determine after peroral administration at 5 mg/kg in dog. The class given is ADME, organism-based, Canis lupus familiaris. Also noted: dose 5 mg/kg, route oral. The note with it: in vivo, po.
Series [25] concerns MT4. Put plainly: Compound was testedm for their ability to inhibit spread of PI-resistant HIV-1 (strain V-60C) viral infection in MT-4 human T-lymphoidcell. The class given is functional. The note with it: read-out: CIC95. In outline:
as §1

Series [26] in a line: Oral bioavailability in dog (dose 10 mg/kg). Type of series: ADME, organism-based, Canis lupus familiaris. The note with it: in vivo.
Series [27] can be described thus: (§3) Area under curve was determine after peroral administration at 10 mpk in dog. The class given is ADME, organism-based, Canis lupus familiaris. The following applies: in vivo, po, 10 mg/kg.
The nature of series [28]: Half life period was determine after peroral administration at 10 mpk in dog. The class given is ADME, organism-based, Canis lupus familiaris. The note with it: in vivo, po, 10 mg/kg.
The nature of series [29]: (§4) Plasma clearance after peroral administration at 10 mpk in dog. The note with it: plasma, po, 10 mg/kg, read-out: Clp. Type of series: ADME, organism-based, Canis lupus familiaris.
A short description of series [30]: Cmax was determine after peroral administration at 10 mpk in dog. Type of series: ADME, organism-based, Canis lupus familiaris. Details: dose 10 mpk, route oral. The note with it: in vivo, po, 10 mg/kg.
In series [31] the test system is Canis familiaris. The series is described as §3. The following applies: in vivo, po, 10 mg/kg. Type of series: ADME, organism-based, Canis lupus familiaris.
In series [32] the test system is Canis familiaris. The series is described as §4. The note with it: in vivo, po, 10 mg/kg. Type of series: ADME, organism-based, Canis lupus familiaris.
Series [33] in a line: Plasma clearance after peroral administration at 5 mg/kg in dog. The class given is ADME, organism-based, Canis lupus familiaris. Also noted: dose 5 mg/kg, route oral. The note with it: po, read-out: Clp.
Series [34] in a line: as §2. The note with it: in vivo, po, 5 mg/kg. Type of series: ADME, organism-based, Canis lupus familiaris.

SMILES strings stand for the structures.

Chain of Cytochrome P450 3A4 (P08684 whole entry): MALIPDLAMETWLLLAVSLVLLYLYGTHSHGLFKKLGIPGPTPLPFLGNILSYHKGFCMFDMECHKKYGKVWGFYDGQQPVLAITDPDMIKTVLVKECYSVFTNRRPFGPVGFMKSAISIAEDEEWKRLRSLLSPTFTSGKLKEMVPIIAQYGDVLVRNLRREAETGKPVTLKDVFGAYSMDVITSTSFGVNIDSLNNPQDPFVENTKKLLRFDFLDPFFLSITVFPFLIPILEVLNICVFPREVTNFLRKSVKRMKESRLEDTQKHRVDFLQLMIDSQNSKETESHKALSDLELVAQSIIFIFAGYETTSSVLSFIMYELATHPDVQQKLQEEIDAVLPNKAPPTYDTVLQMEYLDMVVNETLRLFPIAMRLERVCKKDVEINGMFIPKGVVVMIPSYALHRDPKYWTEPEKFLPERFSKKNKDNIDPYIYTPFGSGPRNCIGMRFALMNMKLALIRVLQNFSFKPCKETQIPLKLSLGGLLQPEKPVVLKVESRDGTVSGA
Chain of Cytochrome P450 2D6 (P10635 whole entry): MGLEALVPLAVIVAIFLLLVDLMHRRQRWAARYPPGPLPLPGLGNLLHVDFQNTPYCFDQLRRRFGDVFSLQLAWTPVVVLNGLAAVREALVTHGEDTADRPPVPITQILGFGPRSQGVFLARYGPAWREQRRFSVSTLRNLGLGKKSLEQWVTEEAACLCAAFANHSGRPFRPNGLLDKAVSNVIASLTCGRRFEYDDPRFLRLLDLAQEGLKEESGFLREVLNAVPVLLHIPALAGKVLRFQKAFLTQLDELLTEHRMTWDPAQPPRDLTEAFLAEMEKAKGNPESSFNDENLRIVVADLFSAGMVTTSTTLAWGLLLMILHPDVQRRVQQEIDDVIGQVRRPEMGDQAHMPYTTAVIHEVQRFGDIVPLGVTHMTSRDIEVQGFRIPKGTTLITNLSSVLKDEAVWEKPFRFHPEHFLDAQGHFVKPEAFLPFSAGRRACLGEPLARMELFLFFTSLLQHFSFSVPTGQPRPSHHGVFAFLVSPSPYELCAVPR
Chain of Cytochrome P450 2C9 (P11712 whole entry): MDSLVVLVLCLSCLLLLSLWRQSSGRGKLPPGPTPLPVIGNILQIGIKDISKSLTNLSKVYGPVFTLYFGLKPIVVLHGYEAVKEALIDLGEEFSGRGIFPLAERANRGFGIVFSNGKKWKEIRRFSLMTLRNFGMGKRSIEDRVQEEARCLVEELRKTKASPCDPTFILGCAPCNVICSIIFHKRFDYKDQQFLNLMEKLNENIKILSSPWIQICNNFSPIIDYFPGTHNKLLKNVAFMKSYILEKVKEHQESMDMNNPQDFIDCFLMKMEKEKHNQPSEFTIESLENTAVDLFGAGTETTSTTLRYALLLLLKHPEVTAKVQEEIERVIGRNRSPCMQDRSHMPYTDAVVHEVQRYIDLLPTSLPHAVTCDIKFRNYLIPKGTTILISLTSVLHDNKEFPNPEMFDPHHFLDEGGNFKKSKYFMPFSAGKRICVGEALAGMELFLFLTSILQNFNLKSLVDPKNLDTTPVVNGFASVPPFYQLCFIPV

The half-life is the time in which the quantity being followed falls by half. For orientation: CLint scaled means the rate of metabolic loss divided by the concentration. The bioavailability is dose-corrected exposure relative to a reference, in per cent. What is called Cmax is the maximum level reached in the sampled fluid or tissue. Usually AUC stands for concentration integrated over time. Usually IC50 stands for the concentration needed to halve the response being measured. In the case of `CC(C)(c1ccc(-c2ccncc2)o1)N1CCN(C[C@@H](O)C[C@@H](Cc2ccccc2)C(=O)N[C@H]2c3ccccc3OC[C@H]2O)[C@H](C(=O)NCC(F)(F)F)C1`, the half-life in [1] is 91 min; in series [9], 70 min. The compound also showed a CLint scaled in series [2] of 19 mL/min/kg. Moreover, the bioavailability is 90% in [3] and 100% in series [5]. In addition, the maximum concentration (Cmax) in [4] is 4.4 µM; in [7], 7.3 µM. Besides, the exposure (AUC) in [6] came out at 9.9 µM·h; in series [18] it was 11.3 µM·h. Further, the CL/F in series [8] stood at 20.4 mL/min/kg. In series [10], the Clp was found to be 22.5 mL/min/kg. For the same compound, the IC50 came to 410 nM in series [11]; 360 nM in series [12]; 10 nM in [13]; 0.3 nM in series [15]; 0.1 nM in series [16]; 0.05 nM in series [17]. Further, half-maximal inhibition in series [20] (IC50) required 1.2 nM. Moreover, the IC95 in [14] is 12 nM; in [19], no more than 8 nM.

On to `CC(C)(c1cc2cnccc2o1)N1CCN(C[C@@H](O)C[C@@H](Cc2ccccc2)C(=O)N[C@H]2c3ccccc3OC[C@H]2O)[C@H](C(=O)NCC(F)(F)F)C1`, for which the IC95 in series [21] was 250 nM; in series [22], 62 nM; in [14] it was 62 nM; in [19], no more than 8 nM. Moreover, the IC50 in series [15] worked out at 5.8 nM; in series [16], 1.6 nM; in series [20] it was 5.2 nM.

Take `O=C(N[C@H]1c2ccccc2OC[C@H]1O)[C@H](Cc1ccccc1)C[C@H](O)CN1CCN(Cc2ccc(-c3cccnc3)o2)C[C@H]1C(=O)NCC(F)(F)F`: the CLint scaled in series [2] is 233 mL/min/kg. The compound further had a bioavailability in series [23] of 2%. For the same compound, the peak level in [24] (Cmax) was 0.2 µM. The compound also yielded a half-life in series [9] of 41 min. In series [10], this compound gave a Clp of 25.2 mL/min/kg. In addition, the IC50 in series [11] is greater than 30000 nM; in [12], 6400 nM; in series [13], 440 nM; in series [15], 0.3 nM; in series [17], 0.03 nM; in series [20], 0.7 nM. Besides, the values for the IC95 in series [21], in series [25] and in [19] were 15 nM, 15 nM and no more than 8 nM, respectively. In series [18], this compound yielded an exposure (AUC) of 0.1 µM·h.

Compound `CC(C)(C)NC(=O)[C@@H]1CN(Cc2cccnc2)CCN1C[C@@H](O)C[C@@H](Cc1ccccc1)C(=O)N[C@H]1c2ccccc2C[C@H]1O.O` yielded a bioavailability in series [26] of 72%. Also, the area under the curve (AUC) in [27] came out at 12.5 µM·h. The compound also had a half-life in series [28] of 28 min. Also, in series [29], the CL/F worked out at 16 mL/min/kg. Also, the IC95 in series [21] is greater than 1000 nM; in [22] it was greater than 1000 nM; in series [14] it was greater than 1000 nM; in series [19], 50 nM.

Consider `O=C(N[C@H]1c2ccccc2OC[C@H]1O)[C@H](Cc1ccccc1)C[C@H](O)CN1CCN(Cc2ccc(-c3ccccn3)o2)C[C@H]1C(=O)NCC(F)(F)F`, for which the intrinsic metabolic clearance (CLint scaled) in series [2] came out at 655 mL/min/kg. Moreover, in [26], the bioavailability was found to be 4%. The compound further showed a peak concentration (Cmax) in series [30] of 0.9 µM. The same compound showed an area under the curve (AUC) in series [31] of 0.4 µM·h. This compound also returned a half-life in [28] of 50 min. This compound also displayed a Clp in series [32] of 33.5 mL/min/kg. Besides, the IC50 in [11] is greater than 30000 nM; in series [12], 29600 nM; in series [13], 5200 nM; in series [15] it was 0.5 nM; in series [16], 0.4 nM; in series [20], 0.7 nM. Further, the IC95 in series [21] was 31 nM; in series [22], 15 nM; in series [14], 15 nM; in series [19] it was no more than 8 nM.

In series [2], `O=C(N[C@H]1c2ccccc2OC[C@H]1O)[C@H](Cc1ccccc1)C[C@H](O)CN1CCN(Cc2ccc(-c3ccncc3)o2)C[C@H]1C(=O)NCC(F)(F)F` registered a CLint scaled of 133 mL/min/kg. Besides, the bioavailability in [23] stood at 55%. Also, the highest level in series [24] (Cmax) was 5.3 µM. This compound also had a half-life in [9] of 60 min. Also, the CL/F in series [33] is 24.5 mL/min/kg. Further, the IC50 in [11] came to 5500 nM; in [12] it was 530 nM; in [13] it was 320 nM; in series [15], 0.6 nM; in series [16] it was 0.8 nM; in [17], 0.08 nM. This compound displayed an IC50 in [20] of 1.3 nM. Also, the IC95 was 15 nM in series [21], 31 nM in [22], 31 nM in series [14] and no more than 8 nM in [19]. Moreover, in [34], the AUC came out at 2.6 µM·h.
